In ChEMBL document CHEMBL3875192, “Synthesis and binding monitoring of a new nanomolar PAMAM-based matrix metalloproteinases inhibitor (MMPIs)” (Bioorg Med Chem, 2017):
Calls of active or inactive are those of the source. The calls are words filed in the database; no cut-off is given here.

Columns and labels:
Interstitial collagenase = biological target: T1, Interstitial collagenase (Homo sapiens, UniProt P03956); experiment: Inhibition of MMP-1 (unknown origin) assessed as inhibition of hydrolysis of Mca-Pro-Leu-Gly-Leu-Dpa-Ala-Arg-NH2 substrate by fluorimetric assay
T1 sequence (P03956 whole entry): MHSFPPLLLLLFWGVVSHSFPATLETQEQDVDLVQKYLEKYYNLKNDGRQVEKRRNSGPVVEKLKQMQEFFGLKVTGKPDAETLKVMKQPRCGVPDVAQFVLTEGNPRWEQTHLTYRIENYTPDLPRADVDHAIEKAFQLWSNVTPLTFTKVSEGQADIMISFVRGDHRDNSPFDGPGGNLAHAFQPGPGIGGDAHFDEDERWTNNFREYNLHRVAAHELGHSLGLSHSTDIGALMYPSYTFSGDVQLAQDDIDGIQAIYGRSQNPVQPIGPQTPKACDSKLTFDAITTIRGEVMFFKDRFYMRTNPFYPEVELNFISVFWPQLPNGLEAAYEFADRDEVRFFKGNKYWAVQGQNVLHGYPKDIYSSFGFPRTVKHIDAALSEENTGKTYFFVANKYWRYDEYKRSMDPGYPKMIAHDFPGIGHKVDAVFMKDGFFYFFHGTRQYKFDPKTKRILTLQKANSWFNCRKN

[1] = biological target: 72 kDa type IV collagenase (Homo sapiens, UniProt P08253); experiment: Inhibition of MMP-2 (unknown origin) assessed as inhibition of hydrolysis of Mca-Pro-Leu-Gly-Leu-Dpa-Ala-Arg-NH2 substrate by fluorimetric assay
Matrilysin = biological target: T2, Matrilysin (Homo sapiens, UniProt P09237); experiment: Inhibition of MMP-7 (unknown origin) assessed as inhibition of hydrolysis of Mca-Pro-Leu-Gly-Leu-Dpa-Ala-Arg-NH2 substrate by fluorimetric assay
T2 sequence (P09237 whole entry): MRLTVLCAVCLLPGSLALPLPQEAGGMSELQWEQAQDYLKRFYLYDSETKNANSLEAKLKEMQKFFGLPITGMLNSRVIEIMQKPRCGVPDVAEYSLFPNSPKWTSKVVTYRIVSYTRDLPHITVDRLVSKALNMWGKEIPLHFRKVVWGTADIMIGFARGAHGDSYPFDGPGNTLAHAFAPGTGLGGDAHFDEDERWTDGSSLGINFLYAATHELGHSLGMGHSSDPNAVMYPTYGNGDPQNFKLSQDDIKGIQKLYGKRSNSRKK

[2] = biological target: T3, Matrix metalloproteinase-9 (Homo sapiens, UniProt P14780); experiment: Inhibition of human recombinant MMP-9 catalytic domain (112 to 445 residues) expressed in Escherichia coli assessed as inhibition of hydrolysis of Mca-Pro-Leu-Gly-Leu-Dpa-Ala-Arg-NH2 substrate by fluorimetric assay
Outline: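 Inhibition constant toward MMP-9 was determined fluorimetrically by monitoring hydrolysis of the quenched peptide substrate Mca-Pro-Leu-Gly-Leu-Dpa-Ala-Arg-NH₂.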

Collagenase 3 = Collagenase 3 (Homo sapiens, UniProt P45452); experiment: Inhibition of MMP-13 (unknown origin) assessed as inhibition of hydrolysis of Mca-Pro-Leu-Gly-Leu-Dpa-Ala-Arg-NH2 substrate by fluorimetric assay
[3] = biological target: T4, Macrophage metalloelastase (Homo sapiens, UniProt P39900); experiment: Inhibition of MMP-12 catalytic domain (unknown origin) assessed as inhibition of hydrolysis of Mca-Pro-Leu-Gly-Leu-Dpa-Ala-Arg-NH2 substrate by fluorimetric assay
Target sequence in this assay (P39900 whole entry, the tested form may be a part): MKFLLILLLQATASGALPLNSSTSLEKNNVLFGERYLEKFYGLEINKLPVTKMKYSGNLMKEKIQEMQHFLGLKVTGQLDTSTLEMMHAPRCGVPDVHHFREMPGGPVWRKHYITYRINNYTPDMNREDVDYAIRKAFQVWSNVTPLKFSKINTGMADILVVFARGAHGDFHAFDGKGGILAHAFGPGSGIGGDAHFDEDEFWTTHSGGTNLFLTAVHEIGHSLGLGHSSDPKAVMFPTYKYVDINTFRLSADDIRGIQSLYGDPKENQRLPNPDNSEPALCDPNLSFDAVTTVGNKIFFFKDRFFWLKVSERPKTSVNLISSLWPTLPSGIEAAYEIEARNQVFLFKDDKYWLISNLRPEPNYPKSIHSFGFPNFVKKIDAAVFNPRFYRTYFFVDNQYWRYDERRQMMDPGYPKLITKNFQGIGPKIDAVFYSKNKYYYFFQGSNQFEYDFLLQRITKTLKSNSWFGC

[4] = biological target: T4, Macrophage metalloelastase; experiment: Binding affinity to 15N-enriched MMP-12 catalytic domain (unknown origin) at 0.2 mM by 2D 1H-15N HSQC NMR spectroscopy
Outline: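 Ligand was added from a DMSO-d₆ solution to a final 0.2 mM with 1% DMSO-d₆. Amide NH resonances were followed by sensitivity-enhanced 2D ¹H-¹⁵N HSQC, and spectral changes were the binding read-out.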
Target sequence in this assay (P39900 106-470 limits assumed): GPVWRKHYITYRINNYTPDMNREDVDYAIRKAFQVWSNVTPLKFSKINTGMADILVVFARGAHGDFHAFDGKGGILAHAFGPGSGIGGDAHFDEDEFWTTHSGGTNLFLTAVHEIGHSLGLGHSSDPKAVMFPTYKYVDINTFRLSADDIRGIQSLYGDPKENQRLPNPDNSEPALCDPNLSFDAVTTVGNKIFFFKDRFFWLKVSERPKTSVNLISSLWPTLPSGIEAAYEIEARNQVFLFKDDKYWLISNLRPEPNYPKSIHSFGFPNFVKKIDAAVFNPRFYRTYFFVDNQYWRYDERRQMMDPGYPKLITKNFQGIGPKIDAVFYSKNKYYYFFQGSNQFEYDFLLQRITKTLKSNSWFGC

[5] = biological target: T4, Macrophage metalloelastase; experiment: Binding affinity to MMP-12 catalytic domain (unknown origin) assessed as hydrodynamic radius by dynamic light scattering method
Outline: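 Samples in glass tubes sat in a thermostatic cell filled with decahydronaphthalene for refractive-index matching. Cumulant fitting of the light-scattering data gave the diffusion coefficient of the complexes, and the average hydrodynamic radius came from the Stokes–Einstein relation assuming spherical particles.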
Target sequence in this assay (P39900 106-470 limits assumed): as above

[6] = biological target: T3, Matrix metalloproteinase-9; experiment: Inhibition of MMP-9 catalytic domain (unknown origin)

T3 sequence (P14780 whole entry, the tested form may be a part): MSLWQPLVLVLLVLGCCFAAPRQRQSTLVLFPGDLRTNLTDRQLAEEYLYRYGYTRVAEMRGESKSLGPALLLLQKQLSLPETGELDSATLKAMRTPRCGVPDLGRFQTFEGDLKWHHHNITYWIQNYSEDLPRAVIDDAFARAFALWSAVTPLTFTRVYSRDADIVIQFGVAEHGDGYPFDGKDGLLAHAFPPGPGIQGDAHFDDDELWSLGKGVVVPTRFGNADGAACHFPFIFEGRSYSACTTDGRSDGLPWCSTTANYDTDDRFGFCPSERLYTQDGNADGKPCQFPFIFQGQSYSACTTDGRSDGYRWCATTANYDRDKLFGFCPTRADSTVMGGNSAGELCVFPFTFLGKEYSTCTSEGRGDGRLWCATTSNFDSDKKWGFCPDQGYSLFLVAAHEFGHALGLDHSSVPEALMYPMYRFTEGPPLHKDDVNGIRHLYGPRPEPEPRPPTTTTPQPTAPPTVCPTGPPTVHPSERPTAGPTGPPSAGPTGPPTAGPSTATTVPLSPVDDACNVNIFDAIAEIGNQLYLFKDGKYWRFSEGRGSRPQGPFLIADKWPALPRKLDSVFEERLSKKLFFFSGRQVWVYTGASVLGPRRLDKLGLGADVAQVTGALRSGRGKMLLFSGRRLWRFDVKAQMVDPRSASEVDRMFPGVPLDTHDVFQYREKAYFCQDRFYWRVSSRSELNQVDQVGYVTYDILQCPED
Chain of 72 kDa type IV collagenase (P08253 whole entry): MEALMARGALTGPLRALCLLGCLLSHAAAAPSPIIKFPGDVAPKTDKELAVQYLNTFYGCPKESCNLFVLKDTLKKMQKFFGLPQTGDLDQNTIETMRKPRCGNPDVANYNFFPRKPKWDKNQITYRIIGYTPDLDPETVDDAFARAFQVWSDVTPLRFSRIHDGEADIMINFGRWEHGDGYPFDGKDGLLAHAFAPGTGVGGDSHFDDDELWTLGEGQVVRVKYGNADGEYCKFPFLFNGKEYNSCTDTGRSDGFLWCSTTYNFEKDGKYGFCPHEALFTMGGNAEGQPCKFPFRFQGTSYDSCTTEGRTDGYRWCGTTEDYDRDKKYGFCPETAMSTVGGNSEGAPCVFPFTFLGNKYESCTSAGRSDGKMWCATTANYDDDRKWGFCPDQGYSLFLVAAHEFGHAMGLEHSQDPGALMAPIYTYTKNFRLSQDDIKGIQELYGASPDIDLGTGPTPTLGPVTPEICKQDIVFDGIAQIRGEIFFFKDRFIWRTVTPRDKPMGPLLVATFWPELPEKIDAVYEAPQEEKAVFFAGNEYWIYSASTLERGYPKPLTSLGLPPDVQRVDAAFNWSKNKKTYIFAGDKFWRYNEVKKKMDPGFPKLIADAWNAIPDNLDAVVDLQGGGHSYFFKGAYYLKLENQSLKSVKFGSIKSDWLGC

Row | Ki (Interstitial collagenase) [nM] | Ki [1] [nM] | Ki (Matrilysin) [nM] | Ki [2] [nM] | Ki (Collagenase 3) [nM] | Ki [3] [nM] | Activity [4] | Activity [5] [nm] | Ki [6] [nM] | SMILES
1 | 143 | 15.9 | 3760 | 18 | 57.5 | 23 | Active | 3 | – | COc1ccc(S(=O)(=O)N(CCCCCNC(=O)CCCCC(=O)NCCNC(=O)CCN(CCNC(=O)OC(C)(C)C)CCC(=O)NCCNC(=O)CCCCC(=O)NCCCCCN([C@H](CO)C(=O)NO)S(=O)(=O)c2ccc(OC)cc2)[C@H](CO)C(=O)NO)cc1
2 | – | – | – | – | – | – | – | 2.1 | – | COc1ccc(S(=O)(=O)N(CC(=O)NO)CC(C)C)cc1
3 | – | – | – | – | – | – | – | – | 289 | COc1ccc(S(=O)(=O)N(CCNC(=O)CCCCC(=O)NCCNC(=O)CCN(CCNC(=O)OC(C)(C)C)CCC(=O)NCCNC(=O)CCCCC(=O)NCCN([C@H](CO)C(=O)NO)S(=O)(=O)c2ccc(OC)cc2)[C@H](CO)C(=O)NO)cc1
